# Assay results reported in ChEMBL document CHEMBL1148106, “Potent cytotoxic lignans from Justicia procumbens and their effects on nitric oxide and tumor necrosis factor-alpha production in mouse macrophages” (J Nat Prod, 2002).
# Numbered stars: 1 amine (or outer) side, 2 acyl side, 3 side chain; on linkers, the order of the positions; unused ones are H or OH. Bridge positions count the residues as written; N and C are the ends. Square brackets hold non-standard residues; d marks the D form. Peptide text beside a SMILES is read from it. I, II: the chains in the order shown. Actinocin(1to9) = Cc1c2oc3c(C)ccc(C(=O)[*:2])c3nc-2c(C(=O)[*:1])c(N)c1=O; NMeV = CN[C@H](C(=O)O)C(C)C; Sar = CNCC(=O)O
# Columns and labels:
# RAW264.7 [1] = assay: Antiinflammatory activity in LPS-stimulated mouse RAW264.7 cells assessed as effect on TNFalpha formation at 30 uM pretreated 1 hr before LPS challenge measured after 24 hrs; assay type: functional
# Procedure, shortened: (§1)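 Medium from RAW 264.7 macrophages (2 × 10⁵ cells/well, adhered overnight) pretreated 1 h at 37 °C with drug or 0.5% DMSO vehicle and then given 1 µg/mL LPS (E. coli 0111:B4) for 24 h. Supernatant stored at -70 °C, and TNF-α quantified by ELISA kit per manufacturer. Mean ± SEM, n = 3.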
# [2] = Cytotoxicity against mouse 212 cells by MTT assay; assay type: functional; settings: read-out: ED50 (the source's name)
# Procedure, shortened: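 Ha-ras-inducible NIH/3T3-derived 212 cells maintained in MEM alpha with 10% FBS and antibiotics, with 10 mM HEPES pH 7.3 added for the assay. Seeded at (1-3) × 10³ cells/well, allowed 6 h to attach, then exposed to drug 6 days at 37 °C. MTT pulse 4 h, SDS/HCl lysis, absorbance at 550 nm. Cell death expressed as percent MTT inhibition.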
# [3] = Cytotoxicity against human Hep3B cells by MTT assay; assay type: functional, Hep 3B2; settings: read-out: ED50 (the source's name)
# Procedure, shortened: (§2)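 Human lines from ATCC grown in DMEM with 10% FBS, 2 mM L-glutamine, penicillin and streptomycin, plus 10 mM HEPES pH 7.3 for the assay. (1-3) × 10³ cells/well, 6 h attachment, then drug exposure for 6 days at 37 °C. MTT added for 4 h, cells lysed in 10% SDS/0.01 M HCl, A550 read. Death calculated as percent MTT inhibition.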
# HepG2 = assay: Cytotoxicity against human HepG2 cells by MTT assay; assay type: functional; settings: read-out: ED50 (the source's name); procedure, shortened: as §2
# HT-29 = assay: Cytotoxicity against human HT-29 cells by MTT assay; assay type: functional; settings: read-out: ED50 (the source's name)
# Procedure, shortened: (§3)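 Cells grown in DMEM with 10% FBS plus antibiotics; assay medium supplemented with 10 mM HEPES pH 7.3, 37 °C CO2 incubator. (1-3) × 10³ cells/100 µL seeded, 6 h attachment, drug exposure 6 days. MTT added for 4 h at 37 °C, cells lysed in 10% SDS/0.01 M HCl, A550 read; cell death expressed as % MTT inhibition versus cell-only and medium-blank wells.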
# RAW264.7 [4] = assay: Antiinflammatory activity in LPS-stimulated mouse RAW264.7 cells assessed as effect on NO production pretreated 1 hr before LPS challenge measured after 24 hrs; assay type: functional, cell-based
# Procedure, shortened: (§4)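 RAW 264.7 cells in DMEM with 10% FBS and antibiotics, 2 × 10⁵ cells/well, adhered overnight. Pretreated 1 h at 37 °C with drug or vehicle (final DMSO 0.5%), then stimulated with 1 µg/mL E. coli 0111:B4 LPS for 24 h. Medium nitrite measured by Griess reaction (sulfanilamide, HCl, naphthylethylenediamine, 10 min room temperature, A550) against a NaNO2 standard curve. Mean ± SEM, n = 3.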
# Ca-Ski = assay: Cytotoxicity against human CaSKi cells by MTT assay; assay type: functional; settings: read-out: ED50 (the source's name); procedure, shortened: as §2
# SiHa = assay: Cytotoxicity against human SiHa cells by MTT assay; assay type: functional; settings: for EC50: Homo sapiens, SiHa, read-out: ED50 (the source's name); procedure, shortened: as §2
# RAW264.7 [5] = assay: Antiinflammatory activity in LPS-stimulated mouse RAW264.7 cells assessed as effect on TNFalpha formation pretreated 1 hr before LPS challenge measured after 24 hrs; assay type: functional, cell-based; procedure, shortened: as §1
# RAW264.7 [6] = assay: Antiinflammatory activity in LPS-stimulated mouse RAW264.7 cells assessed as effect on NO production at 10 uM pretreated 1 hr before LPS challenge measured after 24 hrs; assay type: functional; procedure, shortened: as §4
# RAW264.7 [7] = assay: Antiinflammatory activity in LPS-stimulated mouse RAW264.7 cells assessed as effect on NO production at 30 uM pretreated 1 hr before LPS challenge measured after 24 hrs; assay type: functional; procedure, shortened: as §4
# HCT-116 = assay: Cytotoxicity against human HCT116 cells by MTT assay; assay type: functional; settings: read-out: ED50 (the source's name); procedure, shortened: as §3
# RAW264.7 [8] = assay: Antiinflammatory activity in LPS-stimulated mouse RAW264.7 cells assessed as effect on NO production at 1 uM pretreated 1 hr before LPS challenge measured after 24 hrs; assay type: functional; procedure, shortened: as §4
# RAW264.7 [9] = assay: Antiinflammatory activity in LPS-stimulated mouse RAW264.7 cells assessed as effect on TNFalpha formation at 0.3 uM pretreated 1 hr before LPS challenge measured after 24 hrs; assay type: functional; procedure, shortened: as §1
# MCF7 = assay: Cytotoxicity against human MCF7 cells by MTT assay; assay type: functional; settings: read-out: ED50 (the source's name); procedure, shortened: as §3
# [10] = Cytotoxicity against human MCF7-ras cells by MTT assay; assay type: functional; settings: read-out: ED50 (the source's name); procedure, shortened: as §3
# RAW264.7 [11] = assay: Antiinflammatory activity in LPS-stimulated mouse RAW264.7 cells assessed as effect on TNFalpha formation at 0.1 uM pretreated 1 hr before LPS challenge measured after 24 hrs; assay type: functional; procedure, shortened: as §1
# RAW264.7 [12] = assay: Antiinflammatory activity in LPS-stimulated mouse RAW264.7 cells assessed as effect on NO production at 0.3 uM pretreated 1 hr before LPS challenge measured after 24 hrs; assay type: functional; procedure, shortened: as §4
# RAW264.7 [13] = assay: Antiinflammatory activity in LPS-stimulated mouse RAW264.7 cells assessed as effect on NO production at 3 uM pretreated 1 hr before LPS challenge measured after 24 hrs; assay type: functional
# Procedure, shortened: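 RAW 264.7 cells at 2 × 10⁵ per well in DMEM/10% FBS, adhered overnight. Pretreated 1 h at 37 °C with drug or vehicle (DMSO fixed at 0.5% final), then LPS (E. coli 0111:B4) 1 µg/mL for 24 h. Medium nitrite measured by Griess reaction (10 min RT, A550) against NaNO2 standard curve; mean ± SEM, n = 3, compared with control.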
SMILES,inhibition at 30 µM (RAW264.7 [1]),EC50 [2],EC50 [3],EC50 (HepG2),EC50 (HT-29),EC50 (HCT-116),further results
COc1cc2c(O[C@@H]3OC[C@](O)(CO[C@@H]4OC[C@@H](O)[C@H](O)[C@H]4O)[C@H]3O[C@H]3OC[C@@H](O)[C@@H](O[C@@H]4OC[C@](O)(CO)[C@H]4O)[C@@H]3O)c3c(c(-c4ccc5c(c4)OCO5)c2cc1OC)C(=O)OC3,-26%,,,,,,
COc1cc2c(O[C@@H]3OC[C@](O)(CO[C@@H]4OC[C@@H](O)[C@H](O)[C@H]4O)[C@H]3O[C@H]3OC[C@@H](O)[C@@H](O)[C@@H]3O)c3c(c(-c4ccc5c(c4)OCO5)c2cc1OC)C(=O)OC3,18.7%,,,,,,
COc1cc2c(O[C@@H]3OC[C@](O)(CO)[C@H]3O[C@H]3OC[C@@H](O)[C@@H](O)[C@@H]3O)c3c(c(-c4ccc5c(c4)OCO5)c2cc1OC)C(=O)OC3,,3.1 µg/mL,3.1 µg/mL,3.9 µg/mL,6.7 µg/mL,,
CC(=N)NCc1cccc(CN)c1 [1400W],,,,,,,IC50 (RAW264.7 [4]): 3100 nM
"Cc1c2oc3c(C)ccc(C(=O)N[C@@H]4C(=O)N[C@H](C(C)C)C(=O)N5CCC[C@H]5C(=O)N(C)CC(=O)N(C)[C@@H](C(C)C)C(=O)O[C@@H]4C)c3nc-2c(C(=O)N[C@@H]2C(=O)N[C@H](C(C)C)C(=O)N3CCC[C@H]3C(=O)N(C)CC(=O)N(C)[C@@H](C(C)C)C(=O)O[C@@H]2C)c(N)c1=O [DACTINOMYCIN] (I: T[dV]P[Sar][NMeV] / II: T[dV]P[Sar][NMeV]; ester I:1-I:C, II:1-II:C; linker I:N-II:N via Actinocin(1to9))",,,,,,,EC50 (Ca-Ski): 0.0019 µg/mL; ED50 (SiHa): 8.1 ×10⁻⁴ ug/ml
C[C@@H]1C[C@H]2[C@@H]3CCC4=CC(=O)C=C[C@]4(C)[C@@]3(F)[C@@H](O)C[C@]2(C)[C@@]1(O)C(=O)CO [DEXAMETHASONE],,,,,,,IC50 (RAW264.7 [5]): 700 nM
COc1cc2c(O)c3c(c(-c4ccc5c(c4)OCO5)c2cc1OC)C(=O)OC3 [DIPHYLLIN],-22.2%,2.7 µg/mL,3.6 µg/mL,0.4 µg/mL,2.5 µg/mL,0.8 µg/mL,inhibition at 10 µM (RAW264.7 [6]): -28.4%; inhibition at 30 µM (RAW264.7 [7]): -0.5%
O=c1[nH]cc(F)c(=O)[nH]1 [FLUOROURACIL],,,0.0715 µg/mL,0.033 µg/mL,0.074 µg/mL,0.48 µg/mL,
COc1cc2c(OC)c3c(c(-c4ccc5c(c4)OCO5)c2cc1OC)C(=O)OC3 [JUSTICIDIN A],,0.0227 µg/mL,0.029 µg/mL,0.02 µg/mL,,,inhibition at 1 µM (RAW264.7 [8]): 19.8%; inhibition at 0.3 µM (RAW264.7 [9]): -158%; EC50 (Ca-Ski): 0.003 µg/mL; EC50 (SiHa): 0.0074 µg/mL; EC50 (MCF7): 0.39 µg/mL; EC50 [10]: 0.074 µg/mL; inhibition at 0.1 µM (RAW264.7 [11]): -6%; inhibition at 0.3 µM (RAW264.7 [12]): 20.3%
COc1cc2c(O[C@@H]3OC[C@](O)(CO)[C@H]3O)c3c(c(-c4ccc5c(c4)OCO5)c2cc1OC)C(=O)OC3 [TUBERCULATIN],,,0.014 µg/mL,0.04 µg/mL,0.29 µg/mL,0.28 µg/mL,inhibition at 3 µM (RAW264.7 [13]): 16.9%; EC50 (SiHa): 0.12 µg/mL; EC50 (MCF7): 0.97 µg/mL; EC50 [10]: 0.09 µg/mL
